In ChEMBL document CHEMBL1268835, “Property based optimization of δ-lactam HDAC inhibitors for metabolic stability” (Bioorg Med Chem Lett, 2010):

Columns and labels:
ACHN = assay: Growth inhibition of human ACHN cells; format: functional
PC-3 = assay: Growth inhibition of human PC3 cells; format: functional, cell-based
MDA-MB-231 = assay: Growth inhibition of human MDA-MB-231 cells; format: functional, cell-based
HCT-15 = assay: Growth inhibition of human HCT15 cells; format: functional
[1] = Metabolic stability of the compound in ICR mouse liver microsome assessed as compound remaining at 1 uM; format: ADME; settings: liver microsomes, read-out: Stability
Outline: (§1)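 Test compounds were incubated at 37 °C with ICR mouse liver microsomes, with NADPH, without NADPH, and in buffer alone. Read-out is % parent remaining. The screen used 1 mg protein/ml for 30 min. A separate run used female ICR microsomes at 0.5 mg protein/mL for 60 min with 1 µM compound.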

Mus musculus [2] = assay: Half life in BALB/c mouse at 10 mg/kg, iv; settings: in vivo
[3] = Tmax in BALB/c mouse at 20 mg/kg, po; format: ADME, organism-based; set-up: dose 20 mg/kg, route oral; settings: in vivo
Outline: (§2)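 Balb/c mice were dosed intravenously or orally. Parameters come from noncompartmental analysis of mean plasma concentration–time profiles from three animals. Intravenous AUC was taken from 0 to infinity and oral AUC from 0 to 5 h. Oral bioavailability (F) is expressed as %.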

[4] = AUC (0 to 5 hrs) in BALB/c mouse at 20 mg/kg, po; format: ADME, organism-based; set-up: dose 20 mg/kg, route oral; settings: plasma; outline: as §2
Mus musculus [5] = assay: Clearance in BALB/c mouse at 10 mg/kg, iv; settings: in vivo
[6] = Metabolic stability of the compound in ICR mouse liver microsome assessed as compound remaining at 1 uM in presence of buffer; format: ADME; settings: liver microsomes, read-out: Stability; outline: as §1
[7] = Cmax in BALB/c mouse at 20 mg/kg, po; format: ADME, organism-based; set-up: dose 20 mg/kg, route oral; settings: in vivo; outline: as §2
[8] = Oral bioavailability in BALB/c mouse at 20 mg/kg; format: ADME, organism-based; settings: in vivo; outline: as §2
Mus musculus [9] = assay: (§3) Volume of distribution at steady state in BALB/c mouse at 5 mg/kg, iv; format: ADME, organism-based; set-up: dose 5 mg/kg, route intravenous; settings: in vivo; outline: as §2
[10] = Metabolic stability of the compound in ICR mouse liver microsome assessed as compound remaining at 1 uM in presence of NADPH; format: ADME; settings: liver microsomes, read-out: Stability; outline: as §1
[11] = AUC (0 to infinity) in BALB/c mouse at 5 mg/kg, iv; format: ADME, organism-based; set-up: time infinity, dose 5 mg/kg, route intravenous; settings: plasma; outline: as §2
NUGC-3 = assay: Growth inhibition of human NUGC3 cells; format: functional
NCI-H23 = assay: Growth inhibition of human NCI-H23 cells; format: functional
[12] = Half life in BALB/c mouse at 20 mg/kg, po; format: ADME, organism-based; set-up: dose 20 mg/kg, route oral; settings: in vivo; outline: as §2
[13] = Half life in BALB/c mouse at 5 mg/kg, iv; format: ADME, organism-based; set-up: dose 5 mg/kg, route intravenous; settings: in vivo; outline: as §2
[14] = Apparent permeability across human Caco-2 cells; format: ADME, cell-based
[15] = Clearance in BALB/c mouse at 5 mg/kg, iv; format: ADME, organism-based; set-up: dose 5 mg/kg, route intravenous; settings: in vivo; outline: as §2
[16] = as §3; format: ADME, organism-based; set-up: dose 5 mg/kg, route intravenous; settings: BALB/c, in vivo, read-out: Vdss; outline: as §2

GI50 (ACHN) [nM] | GI50 (PC-3) [nM] | GI50 (MDA-MB-231) [nM] | GI50 (HCT-15) [nM] | remaining at 1 µM [1] [%] | remaining at 1 µM [10] [%] | GI50 (NCI-H23) [nM] | Compound | GI50 (NUGC-3) [nM] | other results
3000 | 5190 | 2840 | 2940 | – | – | – | CC(C)(C)c1ccc(CN2CCC=C(CCC(=O)NO)C2=O)cc1 | – | –
– | 5810 | 3120 | 5370 | 55 | 31.7 | – | O=C(CCC1=CCCN(Cc2ccc(Br)cc2F)C1=O)NO | – | t1/2 (Mus musculus [2]): 372 min; Tmax [3]: 15 min; AUC(0-t) at 4 h [4]: 732 ng·h/mL; CL (Mus musculus [5]): 65 mL/min/kg; remaining at 1 µM [6]: 102%; Cmax [7]: 1390 ng/mL; bioavailability [8]: 14.1%; Vdss (Mus musculus [9]): 0.8 L/kg; AUC(0-inf) [11]: 2590 ng·h/mL
– | > 10000 | 4040 | 4410 | – | – | – | Cc1cccc(CCN2CCC=C(CCC(=O)NO)C2=O)c1 | – | –
4550 | 6340 | 2840 | 4000 | – | – | 5560 | Cc1ccc(CCN2CCC=C(CCC(=O)NO)C2=O)cc1 | 3570 | –
7600 | 4840 | 3030 | 3960 | – | – | 7060 | COc1cccc(CCN2CCC=C(CCC(=O)NO)C2=O)c1 | 4260 | –
4470 | 7070 | 3020 | 3600 | 52.7 | 45.3 | 6090 | O=C(CCC1=CCCN(CCc2ccccc2F)C1=O)NO | 3780 | remaining at 1 µM [6]: 104%
8710 | 7250 | 3910 | 4210 | – | – | 6500 | O=C(CCC1=CCCN(CCc2ccccc2Cl)C1=O)NO | 5930 | –
1280 | 1510 | 920 | 1660 | – | – | 2120 | O=C(CCC1=CCCN(CCc2ccc(Cl)cc2)C1=O)NO | 1060 | –
300 | 810 | 870 | 1250 | – | – | 1830 | O=C(CCC1=CCCN(CCc2cccc(Br)c2)C1=O)NO | 820 | –
– | 3410 | 1870 | 870 | 56.6 | 29.6 | – | O=C(CCC1=CCCN(CCc2ccc(Br)cc2)C1=O)NO | – | remaining at 1 µM [6]: 104%
2640 | 2470 | 1900 | 2350 | – | – | 3970 | O=C(CCC1=CCCN(CCc2cccc(C(F)(F)F)c2)C1=O)NO | 1700 | –
– | 4820 | 1810 | 1700 | – | – | – | O=C(CCC1=CCCN(CCc2ccc(C(F)(F)F)cc2)C1=O)NO | – | –
> 10000 | > 10000 | > 10000 | > 10000 | – | – | > 10000 | O=C(CCC1=CCCN(CCc2ccc([N+](=O)[O-])cc2)C1=O)NO | > 10000 | –
2270 | 500 | 1130 | 520 | – | – | 990 | CC(C)(C)c1ccc(CCN2CCC=C(CCC(=O)NO)C2=O)cc1 | 1100 | –
1720 | 1130 | > 10000 | 1660 | 8 | 3.3 | 2000 | CC(C)(C)c1ccc(CCCN2CCC=C(CCC(=O)NO)C2=O)cc1 | 2810 | remaining at 1 µM [6]: 103%
460 | 300 | 560 | 530 | – | – | 490 | O=C(CCC1=CCCN(CCCc2ccc3ccccc3c2Br)C1=O)NO | 790 | –
2490 | 2530 | 3050 | 2940 | 5.7 | 4 | 2790 | Cc1ccc(CCCCN2CCC=C(CCC(=O)NO)C2=O)cc1 | 2130 | remaining at 1 µM [6]: 99.3%
9530 | > 10000 | > 10000 | > 10000 | – | – | > 10000 | O=C(CCC1=CCCN(CCCCc2ccc(F)cc2)C1=O)NO | 9020 | –
2460 | 4150 | 2560 | 3300 | – | – | 2880 | O=C(CCC1=CCCN(CCCCc2ccc(Cl)cc2)C1=O)NO | 1790 | –
2390 | 4810 | 3540 | 3190 | – | – | 2730 | O=C(CCC1=CCCN(CCCCc2ccc(Br)cc2)C1=O)NO | 2010 | –
4480 | 4650 | 3580 | 6220 | 40.3 | 31.3 | 2960 | O=C(CCC1=CCCN(Cc2cccc(Cl)c2)C1=O)NO | 3920 | remaining at 1 µM [6]: 103%
– | 8480 | 4180 | > 10000 | – | – | – | N#Cc1cccc(CN2CCC=C(CCC(=O)NO)C2=O)c1 | – | –
– | > 10000 | 8170 | > 10000 | – | – | – | N#Cc1ccc(CN2CCC=C(CCC(=O)NO)C2=O)cc1 | – | –
1890 | 3250 | 2030 | 5400 | 8.5 | 8.7 | 5990 | O=C(CCC1=CCCN(CCCCc2ccccc2)C1=O)NO | 3190 | half-life [12]: 9 min; Tmax [3]: 15 min; half-life [13]: 77.4 min; AUC(0-t) at 4 h [4]: 64.4 ng·h/mL; Papp [14]: 23.9 ×10⁻⁶ cm/s; remaining at 1 µM [6]: 97.3%; Cmax [7]: 197 ng/mL; clearance [15]: 49.8 mL/min/kg; bioavailability [8]: 1%; Vd [16]: 0.27 L/kg; AUC(0-inf) [11]: 1670 ng·h/mL
380 | 390 | 270 | 310 | – | – | 430 | O=C(CCC1=CCCN(CCc2ccc3ccccc3c2)C1=O)NO | 360 | –
– | – | – | – | 86.8 | 1.2 | – | CN(C)CCCN1c2ccccc2Sc2ccc(Cl)cc21 [CHLORPROMAZINE] | – | –
– | – | – | – | – | – | – | COCCc1ccc(OCC(O)CNC(C)C)cc1 (stereo unspecified) [METOPROLOL] | – | Papp [14]: 29.6 ×10⁻⁶ cm/s
– | – | – | – | – | – | – | CNC(=C[N+](=O)[O-])NCCSCc1ccc(CN(C)C)o1 [RANITIDINE] | – | Papp [14]: 1.5 ×10⁻⁶ cm/s

Compound | GI50 (ACHN) [nM] | GI50 (PC-3) [nM] | GI50 (MDA-MB-231) [nM] | GI50 (HCT-15) [nM] | remaining at 1 µM [1] [%] | remaining at 1 µM [10] [%] | GI50 (NCI-H23) [nM] | GI50 (NUGC-3) [nM] | other results
O=C1CC2(CCCC2)CC(=O)N1CCCCN1CCN(c2ncccn2)CC1 [BUSPIRONE] | – | – | – | – | 96.6 | 0.3 | – | – | remaining at 1 µM [6]: 106%
